Results as given in ChEMBL document CHEMBL4376893, “Identification of Psychoplastogenic N,N-Dimethylaminoisotryptamine (isoDMT) Analogues through Structure-Activity Relationship Studies” (2020).
Activity calls are given as the source filed them. The calls are words filed in the database; no cut-off is given here.

Columns and labels:
Cortical neurone [1] = assay: Induction of dendritogenesis in Sprague-Dawley rat cortical neurons assessed as dendritic arbor complexity at 10 uM after 1 hr supplemented with fresh neurobasal medium measured after 71 hrs by Alexa Fluor 488 dye based imaging analysis; type: functional, cell-based
Summary of the method: (§1)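 Cortical neurons from timed-pregnant Sprague Dawley rats, about 15,000 cells/well in B27 Neurobasal. On DIV3, dosed 1 h at 0.1% DMSO (10 μM standard; 10 pM–10 μM in concentration-response runs), then medium replaced and grown 71 h. PFA-fixed, MAP2 immunostained with Alexa Fluor 488 secondary, 20x imaging. Blinded Sholl analysis, Nmax = maximum crossings; ≥6 wells over 2 plates from independent dams.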

Danio rerio = organism: Danio rerio; assay: Induction of acute behavioural changes in wild type zebrafish Singapore at 7 days post-fertilization stage after 1 hr by imaging analysis; type: functional
Summary of the method: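 Wild-type Singapore larvae at 7 dpf, 8 per well in 300 μL egg water, rested 1 h at RT. DMSO stocks added (0.4% DMSO), then 1 h RT incubation. After 5 min dark acclimation, a 17-min acoustic/visual stimulus battery was run under IR video. Locomotion was taken as changed pixels. Random-forest out-of-bag accuracy versus vehicle wells was used, n = 21 wells.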

Mus musculus [2] = assay: Induction of head-twitch response in C57BL/6J mouse assessed as reduction in hallucinogenic potential at 1 to 50 mg/kg, iv measured after 20 mins; type: functional, organism-based
Cortical neurone [3] = assay: Induction of dendritogenesis in Sprague-Dawley rat cortical neurons assessed as increase in dendritic arbor complex at 1 nM after 1 hr supplemented with fresh neurobasal medium measured after 71 hrs by Alexa Fluor 488 dye based imaging analysis; type: functional, cell-based; summary of the method: as §1
Mus musculus [4] = assay: Induction of head-twitch response in iv dosed C57BL/6J mouse assessed as reduction in hallucinogenic potential measured after 20 mins; type: functional, organism-based
[5] = biological target: 5-hydroxytryptamine receptor 2A (Rattus norvegicus) (UniProt P14842); settings: Sprague-Dawley, 1 uM
5-hydroxytryptamine receptor 2A (Rattus norvegicus), sequence (P14842 whole entry): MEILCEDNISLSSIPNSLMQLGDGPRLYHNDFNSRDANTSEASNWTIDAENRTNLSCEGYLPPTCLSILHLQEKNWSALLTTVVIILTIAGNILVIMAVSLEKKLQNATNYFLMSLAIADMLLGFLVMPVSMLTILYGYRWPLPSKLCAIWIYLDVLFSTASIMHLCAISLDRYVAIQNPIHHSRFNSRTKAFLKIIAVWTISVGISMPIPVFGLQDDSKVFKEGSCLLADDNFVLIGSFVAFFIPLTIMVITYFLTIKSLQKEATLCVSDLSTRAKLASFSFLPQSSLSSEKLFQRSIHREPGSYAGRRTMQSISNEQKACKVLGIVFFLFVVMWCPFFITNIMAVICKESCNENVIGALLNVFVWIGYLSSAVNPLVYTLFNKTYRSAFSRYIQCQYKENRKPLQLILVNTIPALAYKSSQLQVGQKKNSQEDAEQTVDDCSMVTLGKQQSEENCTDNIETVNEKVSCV

Row | Compound | Activity (Cortical neurone [1]) | further results
1 | COc1cccc2c1ccn2CCN(C)C | inactive | –
2 | CN(C)CCn1ccc2ccc(F)cc21 | Active | –
3 | CN(C)CCn1ccc2c(F)cccc21 | inactive | –
4 | COc1ccc2ccn(CCN(C)C)c2c1 | Active | Activity (Danio rerio): Dose-dependent effect; ECmax (Danio rerio): 200 µM; Activity (Mus musculus [2]): Active
5 | CN(C)CCn1ccc2ccccc21 | Active | –
6 | CN(C)CCn1ccc2ccc(OCc3ccccc3)cc21 | Active | –
7 | COc1ccc2c(ccn2CCN(C)C)c1.O=C(O)/C=C/C(=O)O | Active | Activity (Danio rerio): Dose-dependent effect; ECmax (Danio rerio): 200 µM; Activity (Mus musculus [2]): inactive
8 | CN(C)CCc1cn(C)c2ccccc12 | Active | –
9 | COc1cccc2ccn(CCN(C)C)c12 | Active | –
10 | CN(C)CCn1ccc2c(OCc3ccccc3)cccc21 | inactive | –
11 | COc1ccc2[nH]cc(CCN(C)C)c2c1 [MEBUFOTENIN] | – | Activity (Cortical neurone [3]): Active; Activity (Danio rerio): Dose-dependent effect; ECmax (Danio rerio): 200 µM; Activity (Mus musculus [4]): Dose-dependent effect; inhibition [5]: Active
12 | CC(C)CCn1ccc2ccccc21 | inactive | –
13 | CN(C)CCc1c[nH]c2ccccc12 | Active | Activity (Cortical neurone [3]): Active
14 | CN(C)CCn1ccc2cc(OCc3ccccc3)ccc21 | Active | –
15 | CN(C)CCn1c2ccccc2c2ccccc21 | Active | –
16 | COc1ccc2c(CCN(C)C)c[nH]c2c1 | – | Activity (Danio rerio): Dose-dependent effect; ECmax (Danio rerio): 200 µM; Activity (Mus musculus [2]): inactive
17 | CN(C)CCn1ccc2cccc(OCc3ccccc3)c21 | Active | –
18 | CN(C)C(=O)Cn1ccc2ccccc21 | inactive | –
19 | CNC1(c2ccccc2Cl)CCCCC1=O (stereo unspecified) | – | Activity (Cortical neurone [3]): Active
20 | CN(C)CCn1cnc2ccccc21 | Active | –
21 | CN(C)CCn1cccc1 | Active | –
22 | CN(C)CCn1ccc2cccc(F)c21 | Active | –
23 | CN(C)CCn1ccc2cc(F)ccc21 | Active | –
